Reference: ChEMBL document CHEMBL1126160, “Synthesis and structure-activity relationships of 7-diazabicycloalkylquinolones, including danofloxacin, a new quinolone antibacterial agent for veterinary medicine” (J Med Chem, 1992)
Converted amounts (≈) assume the structure as drawn.

test system: Phocaeicola vulgatus; test: In vitro antibacterial activity against anaerobically grown Bacteroides vulgatus (78D029); format: functional; settings: not given
In short: (§1)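 Agar dilution MICs. Anaerobic strains were tested on tryptose agar with 5% bovine blood and incubated 48 h at 39 °C in an anaerobe chamber under N2/CO2/H2 (80:10:10).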

SMILES	MIC
CN1C[C@@H]2C[C@H]1CN2c1cc2c(cc1F)c(=O)c(C(=O)O)cn2-c1ccc(F)cc1	1.56 µg/mL (≈ 3.79 µM)
CNn1cc(C(=O)O)c(=O)c2cc(F)c(N3CCN4CCC3CC4)cc21	> 25 µg/mL
CN1C2CC[C@@H]1CCN(c1c(F)cc3c(=O)c(C(=O)O)cn(C4CC4)c3c1F)C2	0.78 µg/mL (≈ 1.93 µM)
CN1C[C@@H]2C[C@H]1CN2c1c(F)cc2c(=O)c(C(=O)O)cn(-c3ccc(F)cc3F)c2c1F	1.56 µg/mL (≈ 3.49 µM)
CN1[C@@H]2CC[C@H]1CN(c1c(F)cc3c(=O)c(C(=O)O)cn(C4CC4)c3c1F)C2	25 µg/mL (≈ 64.2 µM)

test system: Pasteurella multocida; test: In vivo protective dose was evaluated against Pasteurella multocida (59A006) in mouse(sc); format: functional; settings: read-out: PD50
In short: (§2)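 Female CF-1 mice (15 g), groups of 10, challenged ip with 0.5 mL bacterial suspension (P. multocida 59A006 or E. coli 51A266 at 3.0 × 10^8 cfu/mL; S. choleraesuis 58B010 at 8.5 × 10^2 cfu/mL). Drug given sc or po at 30 min, 4 h and 24 h after challenge; survival recorded at 96 h; PD50 by probit analysis.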

SMILES	ED50
CN1C[C@@H]2C[C@H]1CN2c1cc2c(cc1F)c(=O)c(C(=O)O)cn2-c1ccc(F)cc1	0.29 mg/kg

test system: Escherichia coli; test: Escherichia coli DNA cleavage endpoint value which is the minimum amount required (in micro g/mL) to induce detectable cleavage of supercoiled pBR322 substrate to linear form (gyrase); format: functional; settings: read-out: MIC
In short: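 DNA gyrase A and B subunits were purified from E. coli overproducers. About 2 units of holoenzyme were incubated with pBR322 in Tris-HCl pH 7.5 containing MgCl2, spermidine, DTT, 0.2 mM ATP, BSA and tRNA. Drug was added as 2-fold serial dilutions, and reactions ran for 60 min at 25 °C. Reactions were stopped with SDS and proteinase K, then run on agarose and stained with ethidium. The endpoint was the lowest concentration giving detectable linear DNA.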

SMILES	minimum concentration inducing gyrase-mediated DNA cleavage
CN1C[C@@H]2C[C@H]1CN2c1cc2c(cc1F)c(=O)c(C(=O)O)cn2-c1ccc(F)cc1	1.56 µg/mL
CNn1cc(C(=O)O)c(=O)c2cc(F)c(N3CCN4CCC3CC4)cc21	1.56 µg/mL
CN1C2CC[C@@H]1CCN(c1c(F)cc3c(=O)c(C(=O)O)cn(C4CC4)c3c1F)C2	0.39 µg/mL
CN1C[C@@H]2C[C@H]1CN2c1c(F)cc2c(=O)c(C(=O)O)cn(-c3ccc(F)cc3F)c2c1F	0.78 µg/mL
CN1[C@@H]2CC[C@H]1CN(c1c(F)cc3c(=O)c(C(=O)O)cn(C4CC4)c3c1F)C2	0.78 µg/mL

test system: Actinobacillus pleuropneumoniae; test: In vitro antibacterial activity against anaerobically grown Actinobacillus pleuropneumoniae ([…]); format: functional; settings: not given; in short: as §1

SMILES	MIC
CN1C[C@@H]2C[C@H]1CN2c1cc2c(cc1F)c(=O)c(C(=O)O)cn2-c1ccc(F)cc1	0.1 µg/mL (≈ 0.243 µM)
CNn1cc(C(=O)O)c(=O)c2cc(F)c(N3CCN4CCC3CC4)cc21	< 0.05 µg/mL
CN1C2CC[C@@H]1CCN(c1c(F)cc3c(=O)c(C(=O)O)cn(C4CC4)c3c1F)C2	0.1 µg/mL (≈ 0.248 µM)
CN1C[C@@H]2C[C@H]1CN2c1c(F)cc2c(=O)c(C(=O)O)cn(-c3ccc(F)cc3F)c2c1F	0.1 µg/mL (≈ 0.224 µM)
CN1[C@@H]2CC[C@H]1CN(c1c(F)cc3c(=O)c(C(=O)O)cn(C4CC4)c3c1F)C2	0.39 µg/mL (≈ 1 µM)

test system: Staphylococcus aureus; test: In vitro antibacterial activity against aerobically grown Staphylococcus aureus (54B004); format: functional; settings: not given
In short: (§3)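 Agar dilution MICs. Aerobic strains were tested on brain heart infusion agar and incubated aerobically at 37 °C for 18–20 h.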

SMILES	MIC
CN1C[C@@H]2C[C@H]1CN2c1cc2c(cc1F)c(=O)c(C(=O)O)cn2-c1ccc(F)cc1	0.2 µg/mL (≈ 0.486 µM)
CNn1cc(C(=O)O)c(=O)c2cc(F)c(N3CCN4CCC3CC4)cc21	1.56 µg/mL (≈ 4.33 µM)
CN1C2CC[C@@H]1CCN(c1c(F)cc3c(=O)c(C(=O)O)cn(C4CC4)c3c1F)C2	0.2 µg/mL (≈ 0.496 µM)
CN1C[C@@H]2C[C@H]1CN2c1c(F)cc2c(=O)c(C(=O)O)cn(-c3ccc(F)cc3F)c2c1F	0.2 µg/mL (≈ 0.447 µM)
CN1[C@@H]2CC[C@H]1CN(c1c(F)cc3c(=O)c(C(=O)O)cn(C4CC4)c3c1F)C2	0.39 µg/mL (≈ 1 µM)

test system: Salmonella enterica; test: In vitro antibacterial activity against aerobically grown Salmonella choleraesuis (58B015); format: functional; settings: not given

SMILES	MIC
CN1C[C@@H]2C[C@H]1CN2c1cc2c(cc1F)c(=O)c(C(=O)O)cn2-c1ccc(F)cc1	0.2 µg/mL (≈ 0.486 µM)
CNn1cc(C(=O)O)c(=O)c2cc(F)c(N3CCN4CCC3CC4)cc21	1.56 µg/mL (≈ 4.33 µM)
CN1C2CC[C@@H]1CCN(c1c(F)cc3c(=O)c(C(=O)O)cn(C4CC4)c3c1F)C2	0.1 µg/mL (≈ 0.248 µM)
CN1C[C@@H]2C[C@H]1CN2c1c(F)cc2c(=O)c(C(=O)O)cn(-c3ccc(F)cc3F)c2c1F	0.39 µg/mL (≈ 0.872 µM)
CN1[C@@H]2CC[C@H]1CN(c1c(F)cc3c(=O)c(C(=O)O)cn(C4CC4)c3c1F)C2	0.39 µg/mL (≈ 1 µM)

test system: Bordetella bronchiseptica; test: In vitro antibacterial activity against aerobically grown Bordetella bronchiseptica (73A009); format: functional; settings: not given; in short: as §3

SMILES	MIC
CN1C[C@@H]2C[C@H]1CN2c1cc2c(cc1F)c(=O)c(C(=O)O)cn2-c1ccc(F)cc1	1.56 µg/mL (≈ 3.79 µM)
CNn1cc(C(=O)O)c(=O)c2cc(F)c(N3CCN4CCC3CC4)cc21	12.5 µg/mL (≈ 34.7 µM)
CN1C2CC[C@@H]1CCN(c1c(F)cc3c(=O)c(C(=O)O)cn(C4CC4)c3c1F)C2	> 1.56 µg/mL
CN1C[C@@H]2C[C@H]1CN2c1c(F)cc2c(=O)c(C(=O)O)cn(-c3ccc(F)cc3F)c2c1F	> 1.56 µg/mL
CN1[C@@H]2CC[C@H]1CN(c1c(F)cc3c(=O)c(C(=O)O)cn(C4CC4)c3c1F)C2	3.13 µg/mL (≈ 8.04 µM)

test system: Escherichia coli; test: In vivo protective dose was evaluated against Escherichia coli (51A266) in mouse(sc); format: functional; settings: read-out: PD50; in short: as §2

SMILES	ED50
CN1C[C@@H]2C[C@H]1CN2c1cc2c(cc1F)c(=O)c(C(=O)O)cn2-c1ccc(F)cc1	0.94 mg/kg

test system: Pasteurella multocida; test: In vitro antibacterial activity against aerobically grown Pasteurella multocida (59A006); format: functional; settings: not given; in short: as §3

SMILES	MIC
CN1C[C@@H]2C[C@H]1CN2c1cc2c(cc1F)c(=O)c(C(=O)O)cn2-c1ccc(F)cc1	0.02 µg/mL (≈ 0.0486 µM)
CNn1cc(C(=O)O)c(=O)c2cc(F)c(N3CCN4CCC3CC4)cc21	0.1 µg/mL (≈ 0.277 µM)
CN1C2CC[C@@H]1CCN(c1c(F)cc3c(=O)c(C(=O)O)cn(C4CC4)c3c1F)C2	0.02 µg/mL (≈ 0.0496 µM)
CN1C[C@@H]2C[C@H]1CN2c1c(F)cc2c(=O)c(C(=O)O)cn(-c3ccc(F)cc3F)c2c1F	0.02 µg/mL (≈ 0.0447 µM)
CN1[C@@H]2CC[C@H]1CN(c1c(F)cc3c(=O)c(C(=O)O)cn(C4CC4)c3c1F)C2	0.1 µg/mL (≈ 0.257 µM)

test system: not listed separately; test: In vitro evaluation for antibacterial activity against anaerobically grown Treponema hyodysenteriae (94A007); format: functional; settings: Brachyspira hyodysenteriae

SMILES	MIC
CN1C[C@@H]2C[C@H]1CN2c1cc2c(cc1F)c(=O)c(C(=O)O)cn2-c1ccc(F)cc1	0.78 µg/mL (≈ 1.9 µM)
CNn1cc(C(=O)O)c(=O)c2cc(F)c(N3CCN4CCC3CC4)cc21	3.13 µg/mL (≈ 8.69 µM)
CN1C2CC[C@@H]1CCN(c1c(F)cc3c(=O)c(C(=O)O)cn(C4CC4)c3c1F)C2	> 3.13 µg/mL
CN1C[C@@H]2C[C@H]1CN2c1c(F)cc2c(=O)c(C(=O)O)cn(-c3ccc(F)cc3F)c2c1F	> 3.13 µg/mL
CN1[C@@H]2CC[C@H]1CN(c1c(F)cc3c(=O)c(C(=O)O)cn(C4CC4)c3c1F)C2	0.78 µg/mL (≈ 2 µM)

test system: Trueperella pyogenes; test: In vitro antibacterial activity against anaerobically grown Actinomyces pyogenes (14D002); format: functional; settings: not given; in short: as §1

SMILES	MIC
CN1C[C@@H]2C[C@H]1CN2c1cc2c(cc1F)c(=O)c(C(=O)O)cn2-c1ccc(F)cc1	3.13 µg/mL (≈ 7.61 µM)
CNn1cc(C(=O)O)c(=O)c2cc(F)c(N3CCN4CCC3CC4)cc21	6.25 µg/mL (≈ 17.3 µM)
CN1C2CC[C@@H]1CCN(c1c(F)cc3c(=O)c(C(=O)O)cn(C4CC4)c3c1F)C2	1.56 µg/mL (≈ 3.87 µM)
CN1C[C@@H]2C[C@H]1CN2c1c(F)cc2c(=O)c(C(=O)O)cn(-c3ccc(F)cc3F)c2c1F	1.56 µg/mL (≈ 3.49 µM)
CN1[C@@H]2CC[C@H]1CN(c1c(F)cc3c(=O)c(C(=O)O)cn(C4CC4)c3c1F)C2	1.56 µg/mL (≈ 4.01 µM)

test system: not listed separately; test: In vitro antibacterial activity against Aerobically grown Pasteurella haemolytica (59B018); format: functional; settings: Mannheimia haemolytica; in short: as §3

SMILES	MIC
CN1C[C@@H]2C[C@H]1CN2c1cc2c(cc1F)c(=O)c(C(=O)O)cn2-c1ccc(F)cc1	0.1 µg/mL (≈ 0.243 µM)
CNn1cc(C(=O)O)c(=O)c2cc(F)c(N3CCN4CCC3CC4)cc21	0.1 µg/mL (≈ 0.277 µM)
CN1C2CC[C@@H]1CCN(c1c(F)cc3c(=O)c(C(=O)O)cn(C4CC4)c3c1F)C2	0.1 µg/mL (≈ 0.248 µM)
CN1C[C@@H]2C[C@H]1CN2c1c(F)cc2c(=O)c(C(=O)O)cn(-c3ccc(F)cc3F)c2c1F	0.1 µg/mL (≈ 0.224 µM)
CN1[C@@H]2CC[C@H]1CN(c1c(F)cc3c(=O)c(C(=O)O)cn(C4CC4)c3c1F)C2	0.1 µg/mL (≈ 0.257 µM)

test system: Escherichia coli; test: In vitro antibacterial activity against aerobically grown Escherichia coli (51A538); format: functional; settings: not given; in short: as §3

SMILES	MIC
CN1C[C@@H]2C[C@H]1CN2c1cc2c(cc1F)c(=O)c(C(=O)O)cn2-c1ccc(F)cc1	0.2 µg/mL (≈ 0.486 µM)
CNn1cc(C(=O)O)c(=O)c2cc(F)c(N3CCN4CCC3CC4)cc21	0.39 µg/mL (≈ 1.08 µM)
CN1C2CC[C@@H]1CCN(c1c(F)cc3c(=O)c(C(=O)O)cn(C4CC4)c3c1F)C2	0.1 µg/mL (≈ 0.248 µM)
CN1C[C@@H]2C[C@H]1CN2c1c(F)cc2c(=O)c(C(=O)O)cn(-c3ccc(F)cc3F)c2c1F	0.2 µg/mL (≈ 0.447 µM)
CN1[C@@H]2CC[C@H]1CN(c1c(F)cc3c(=O)c(C(=O)O)cn(C4CC4)c3c1F)C2	0.2 µg/mL (≈ 0.514 µM)

test system: Clostridium perfringens; test: microbe, parasite or virus in culture; format: functional; settings: not given

SMILES	MIC
CN1C[C@@H]2C[C@H]1CN2c1cc2c(cc1F)c(=O)c(C(=O)O)cn2-c1ccc(F)cc1	0.1 µg/mL (≈ 0.243 µM)
CNn1cc(C(=O)O)c(=O)c2cc(F)c(N3CCN4CCC3CC4)cc21	0.78 µg/mL (≈ 2.16 µM)
CN1C2CC[C@@H]1CCN(c1c(F)cc3c(=O)c(C(=O)O)cn(C4CC4)c3c1F)C2	0.39 µg/mL (≈ 0.967 µM)
CN1C[C@@H]2C[C@H]1CN2c1c(F)cc2c(=O)c(C(=O)O)cn(-c3ccc(F)cc3F)c2c1F	0.39 µg/mL (≈ 0.872 µM)
CN1[C@@H]2CC[C@H]1CN(c1c(F)cc3c(=O)c(C(=O)O)cn(C4CC4)c3c1F)C2	0.78 µg/mL (≈ 2 µM)
